The text below walks through data of PubChem BioAssay.

Calls of active or inactive are those of the source.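 The calls were made as follows, unless noted: active = Her2 level under about 52% in both replicate screens, with viability over 70% of control (limit read from the data); inconclusive = Her2 under the limit in one screen only, or viability under 70%; inactive = Her2 level above the set limit.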

Experiment [1] can be described thus: Her2 expression decrease, cell viability multiplex – SKBR3 breast tumor cells, AlphaScreen, ATP viability, primary screen (AID 461).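 As to Her2 level: lower value means less Her2 protein in the cells.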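 As to viability: percent of carrier control wells set as 100% viability.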 Particulars: SKBR3 Her2 protein level, 18-24 h, measured here: SKBR3 viability, ATP luminescence, at 10 µM. In general terms: In Alpha technology, singlet oxygen from a donor bead excites a nearby acceptor bead.
The target in experiment [2] is Receptor tyrosine-protein kinase erbB-2 (Homo sapiens) (UniProt P04626). Described as above. Particulars: 18-24 h, at 10 µM, stronger effect = lower value.
Experiment [3] is described as follows: reduced viability of SK-BR-3 breast cancer cells – cell-based, 24 h, human, pilot screen (AID 572;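 active = viability at or below 10% of carrier control in both of two separate runs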;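 also: compound exposure lasted between 18 and 24 h rather than exactly 24 h; 100% = carrier-treated control wells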). To be noted: SK-BR-3 viability, CellTiter-Glo luminescence, at 10 µM, stronger effect = lower value. On the technique in general: In ATP-based viability assays light output follows the ATP content of the culture.
Experiment [4] is described as follows: HUVEC growth inhibition – cell-based, human, primary screen (AID 575;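 active = viability at or below 30% in both replicate assays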;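 also: 100% = median of untreated cell wells with 0.1% DMSO on each plate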). To be noted: HUVEC proliferation, CellTiter-Glo luminescence, 72 h; at 10 µM; stronger effect = lower value. The procedure, abridged:
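Test system: HUVEC primary cells. Quantity: 1250 endothelial cells in each well. Dosing: single-point 10 µM, DMSO 0.1% final. Incubation: 72 h treatment at 37 °C. Measured by: CTG luminescence. Control set: DMSO cell controls and MePR drug controls. Plate: collagen-coated 384-well format.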

A short description of experiment [5]: H69AR cell proliferation blockers – human, duplicate replicates, primary screen (AID 580;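 active = viability at or under a set limit in both replicates, limit being median viability minus 3 SD, cut at about 48% in these data, passing the limit was not always enough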;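 also: 100% = mean luminescence of untreated wells and 0% = no signal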). Particulars: H69AR lung tumor cells viability, ATP luminescence, 72 h; at 10 µM; stronger effect = lower value.
Experiment [6] is described as follows: MRP1 drug-resistance reversers in H69AR cells – cell-based, doxorubicin co-treatment, pilot screen (AID 601;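 active = viability loss from added drug above about 55%, and viability with drug at most 40%, in both replicates, limit read from the data, passing the limit was not always enough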). To be noted: CellTiter-Glo, 72 h, at 10 µM; for differential viability (reversal): stronger effect = higher value.
Experiment [7] can be described thus: yeast transport mutant growth inhibition pilot in 384-well plates, post-Golgi transport modulator project (AID 636; in the data active = inhibition above about 31%). Particulars: absorbance 615 nm, about 18 h, stronger effect = higher value.
Experiment [8] can be described thus: growth suppression of yeast trafficking mutant, preliminary HTS, modulators of trafficking downstream of Golgi apparatus project, 1536-format plate, OD 615 nm (AID 637; in the data active = inhibition above about 30%). Particulars: yeast transport mutant growth, absorbance 615 nm, 18 h; stronger effect = higher value.
Where [9] appears, read: H69AR cells + 2 uM doxorubicin, measured here: viability with 2 uM doxorubicin, stronger effect = lower value.
Setting [10] is: H69AR cells, compound alone cytotoxicity.

Receptor tyrosine-protein kinase erbB-2 (Homo sapiens), sequence (P04626 whole entry, looked up): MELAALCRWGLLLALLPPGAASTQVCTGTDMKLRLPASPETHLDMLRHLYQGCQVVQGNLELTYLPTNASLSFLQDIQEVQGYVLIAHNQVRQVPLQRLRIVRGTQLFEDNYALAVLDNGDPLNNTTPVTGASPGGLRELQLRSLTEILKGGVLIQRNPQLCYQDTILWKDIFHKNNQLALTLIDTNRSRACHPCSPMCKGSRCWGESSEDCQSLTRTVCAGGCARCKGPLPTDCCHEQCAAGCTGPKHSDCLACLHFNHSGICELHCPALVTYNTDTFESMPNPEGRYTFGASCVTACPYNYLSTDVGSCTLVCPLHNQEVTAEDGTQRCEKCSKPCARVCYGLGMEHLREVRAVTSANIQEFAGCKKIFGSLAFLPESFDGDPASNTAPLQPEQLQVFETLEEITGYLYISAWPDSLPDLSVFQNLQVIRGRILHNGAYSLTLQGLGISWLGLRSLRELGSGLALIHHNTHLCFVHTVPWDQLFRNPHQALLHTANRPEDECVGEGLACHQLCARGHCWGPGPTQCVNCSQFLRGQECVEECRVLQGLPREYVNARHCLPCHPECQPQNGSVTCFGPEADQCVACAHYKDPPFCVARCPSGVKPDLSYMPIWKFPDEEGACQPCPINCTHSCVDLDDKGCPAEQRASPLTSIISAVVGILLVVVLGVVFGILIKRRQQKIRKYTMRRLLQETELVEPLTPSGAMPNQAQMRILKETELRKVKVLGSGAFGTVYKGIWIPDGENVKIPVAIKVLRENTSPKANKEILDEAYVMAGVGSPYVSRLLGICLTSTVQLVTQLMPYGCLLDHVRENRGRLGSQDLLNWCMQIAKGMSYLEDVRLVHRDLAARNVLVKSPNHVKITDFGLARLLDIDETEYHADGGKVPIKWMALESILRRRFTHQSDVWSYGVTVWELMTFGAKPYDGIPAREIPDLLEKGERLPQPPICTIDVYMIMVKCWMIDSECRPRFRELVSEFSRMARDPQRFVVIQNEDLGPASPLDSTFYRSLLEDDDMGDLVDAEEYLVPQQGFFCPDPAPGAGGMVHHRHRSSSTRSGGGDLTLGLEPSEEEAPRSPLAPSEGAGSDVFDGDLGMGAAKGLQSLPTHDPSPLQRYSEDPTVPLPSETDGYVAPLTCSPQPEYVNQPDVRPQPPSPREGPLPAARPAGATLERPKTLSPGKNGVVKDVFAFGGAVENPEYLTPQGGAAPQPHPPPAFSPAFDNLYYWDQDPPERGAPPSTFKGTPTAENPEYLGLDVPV

By viability is commonly meant a read-out of living cells in per cent, often relative to untreated cells. The term inhibition denotes the drop in the measured response relative to a control, in per cent. Turning to `CSc1nc(C)cc(Oc2ccc(=O)n(C)n2)n1`, the viability is 97% in experiment [1]; 97% (inactive) in experiment [3]; 112% (inactive) in experiment [4]; 90.5% (inactive) in experiment [5]; 78.7% in experiment [6] (setting [9]); 90.5% in experiment [6] (setting [10]). In experiment [2], the Her2 level was 89.5% (inactive). In addition, the differential viability (reversal) in experiment [6] (H69AR cells + 2 uM doxorubicin) was 11.8% (inactive). Further, the inhibition in experiment [7] is -3.92% (inactive); in experiment [8] it was -3.28% (inactive).

As to `O=C1CC2CS(=O)(=O)CC2N1c1ccc(Oc2ccccc2)cc1` (stereo not given), the viability in experiment [1] is 99%; in experiment [3], 99% (inactive); in experiment [4], 78.6% (inactive); in experiment [5], 95.6% (inactive); in experiment [6] (setting [9]), 98%; in experiment [6] (setting [10]), 95.6%. The Her2 level in experiment [2] was 87% (inactive). Also, the differential viability (reversal) in experiment [6] (H69AR cells + 2 uM doxorubicin) is -2.44% (inactive). Moreover, the inhibition was -5.47% (inactive) in experiment [7] and 3.11% (inactive) in experiment [8].

Turning to `Cc1cccn2c(=O)c3cc(C(=O)N4CCCc5ccccc54)n(C)c3nc12`, the viability in experiment [1] was 86.5%; in experiment [3], 86.5% (inactive); in experiment [4], 97.2% (inactive); in experiment [5] it was 90.2% (inactive); in experiment [6] (setting [9]), 89.2%; in experiment [6] (setting [10]), 90.2%. Also, the Her2 level in experiment [2] was 80% (inactive). In addition, in experiment [6] (H69AR cells + 2 uM doxorubicin), the differential viability (reversal) is 1.01% (inactive). Further, the figures for the inhibition in experiment [7] and in experiment [8] were -1.89% (inactive) and -5.08% (inactive), respectively.

In the case of `CCCCN(CCCC)CCCNC(=O)CC1Oc2ccc(C)cc2NC1=O` (stereo not given), the viability was 102% in experiment [1]; 102% (inactive) in experiment [3]; 78% (inactive) in experiment [4]; 90.7% (inactive) in experiment [5]; 86% in experiment [6] (setting [9]); 90.7% in experiment [6] (setting [10]). Moreover, in experiment [2], the Her2 level was 84.5% (inactive). Besides, the differential viability (reversal) in experiment [6] (H69AR cells + 2 uM doxorubicin) was 4.72% (inactive). Also, the inhibition in experiment [7] is -6.76% (inactive); in experiment [8], -3.17% (inactive).

`COc1ccc(C(=O)N2CCN(c3nc4cc(C)ccc4cc3C#N)CC2)c(OC)c1`: the viability is 112% in experiment [1]; 112% (inactive) in experiment [3]; 88.1% (inactive) in experiment [4]; 85.4% (inactive) in experiment [5]; 94.5% in experiment [6] (setting [9]); 85.4% in experiment [6] (setting [10]). Besides, the Her2 level in experiment [2] was 98% (inactive). In experiment [6] (H69AR cells + 2 uM doxorubicin), the differential viability (reversal) is -9.04% (inactive). For the same molecule, the inhibition in experiment [7] was -2.73% (inactive); in experiment [8], -1.75% (inactive).

On to `COc1ccc2nc(NC(=O)CSc3nnc(-c4ccoc4C)n3C)sc2c1`, for which the viability in experiment [1] was 112%; in experiment [3] it was 112% (inactive); in experiment [4], 80.2% (inactive); in experiment [5] it was 84.8% (inactive); in experiment [6] (setting [9]) it was 75.4%; in experiment [6] (setting [10]), 84.8%. The Her2 level in experiment [2] is 106% (inactive). Moreover, in experiment [6] (H69AR cells + 2 uM doxorubicin), the differential viability (reversal) was 9.45% (inactive). Besides, the inhibition in experiment [7] is -6.13% (inactive); in experiment [8] it was -3.87% (inactive).

`O=C(CSc1ccc(Cl)cc1)OCc1nnc(-c2ccccc2)o1`: the viability in experiment [1] is 98%; in experiment [3], 98% (inactive); in experiment [4] it was 106% (inactive); in experiment [5], 109% (inactive); in experiment [6] (setting [9]) it was 79.5%; in experiment [6] (setting [10]) it was 109%. Also, in experiment [2], the Her2 level is 99% (inactive). Also, the differential viability (reversal) in experiment [6] (H69AR cells + 2 uM doxorubicin) is 29.6% (inactive). Besides, the inhibition in experiment [7] is 0.53% (inactive); in experiment [8], -0.91% (inactive).

Turning to `CCOC(=O)c1ccccc1NC(=O)CSc1nnc(COc2ccccc2C)n1C`, the viability in experiment [1] was 63%; in experiment [3], 63% (inactive); in experiment [4], 82.6% (inactive); in experiment [5], 78.7% (inactive); in experiment [6] (setting [9]), 73%; in experiment [6] (setting [10]), 78.7%. In addition, in experiment [2], the Her2 level was 89% (inactive). Besides, the differential viability (reversal) in experiment [6] (H69AR cells + 2 uM doxorubicin) was 5.67% (inactive). For the same molecule, the results for the inhibition in experiment [7] and in experiment [8] were -3.08% (inactive) and -9.17% (inactive), respectively.

On to `O=c1c2ccccc2nnn1CSc1nc2cc(Cl)ccc2c(=O)n1Cc1ccco1`, for which the viability in experiment [1] was 102%; in experiment [3] it was 102% (inactive); in experiment [4], 81.5% (inactive); in experiment [5] it was 86.4% (inactive); in experiment [6] (setting [9]), 81.7%; in experiment [6] (setting [10]), 86.4%. In addition, the Her2 level in experiment [2] is 104% (inactive). In addition, in experiment [6] (H69AR cells + 2 uM doxorubicin), the differential viability (reversal) was 4.62% (inactive). Further, the values for the inhibition in experiment [7] and in experiment [8] were -0.53% (inactive) and -4.03% (inactive), respectively.

In the case of `CC(Sc1nnnn1-c1ccccc1)C(=O)Nc1ccc(Cl)cn1` (stereo not given), the viability in experiment [1] is 87.5%; in experiment [3], 87.5% (inactive); in experiment [4], 73.9% (inactive); in experiment [5], 92.7% (inactive); in experiment [6] (setting [9]), 86.1%; in experiment [6] (setting [10]), 92.7%. Moreover, the Her2 level in experiment [2] was 89% (inactive). Further, in experiment [6] (H69AR cells + 2 uM doxorubicin), the differential viability (reversal) was 6.54% (inactive). For the same molecule, the inhibition is -2.76% (inactive) in experiment [7] and 5.4% (inactive) in experiment [8].

Turning to `Cc1ccc(S(=O)(=O)NC(=O)c2cc(C)n(CCCn3ccnc3)c2C)cc1`, the viability in experiment [1] is 101%; in experiment [3], 101% (inactive); in experiment [4] it was 94.2% (inactive); in experiment [5] it was 90.7% (inactive); in experiment [6] (setting [9]) it was 87.8%; in experiment [6] (setting [10]), 90.7%. Moreover, in experiment [2], the Her2 level is 84% (inactive). The differential viability (reversal) in experiment [6] (H69AR cells + 2 uM doxorubicin) was 2.88% (inactive). Further, the inhibition is -7.2% (inactive) in experiment [7] and 0.82% (inactive) in experiment [8].

Regarding `COCCNS(=O)(=O)c1cc(F)ccc1OC`, the viability in experiment [1] is 90%; in experiment [3], 90% (inactive); in experiment [4] it was 95.1% (inactive); in experiment [5] it was 103% (inactive); in experiment [6] (setting [9]), 97.6%; in experiment [6] (setting [10]), 103%. For the same molecule, the Her2 level in experiment [2] is 99.5% (inactive). Further, the differential viability (reversal) in experiment [6] (H69AR cells + 2 uM doxorubicin) was 5.13% (inactive). Besides, the inhibition is -4.32% (inactive) in experiment [7] and -5.74% (inactive) in experiment [8].

As for `N#Cc1nc(-c2ccco2)oc1N1CCN(c2cccc(Cl)c2)CC1`, the viability in experiment [1] is 87%; in experiment [3] it was 87% (inactive); in experiment [4], 90.1% (inactive); in experiment [5], 90% (inactive); in experiment [6] (setting [9]), 95.2%; in experiment [6] (setting [10]) it was 90%. The Her2 level in experiment [2] is 85.5% (inactive). Also, the differential viability (reversal) in experiment [6] (H69AR cells + 2 uM doxorubicin) is -5.21% (inactive). Further, the inhibition in experiment [7] is -4.13% (inactive); in experiment [8], 4.29% (inactive).

Regarding `Cc1cccc(NC(=O)CC(C)(C)C)c1`, the viability was 110% in experiment [1]; 110% (inactive) in experiment [3]; 92.4% (inactive) in experiment [4]; 97.9% (inactive) in experiment [5]; 95.6% in experiment [6] (setting [9]); 97.9% in experiment [6] (setting [10]). Besides, the Her2 level in experiment [2] was 90.5% (inactive). The differential viability (reversal) in experiment [6] (H69AR cells + 2 uM doxorubicin) is 2.31% (inactive). For the same molecule, the figures for the inhibition in experiment [7] and in experiment [8] were -6.53% (inactive) and -5.08% (inactive), respectively.

As for `CC(C)NC(=O)CSc1nc2ccccc2n1-c1ccccc1`, the viability was 88.5% in experiment [1]; 88.5% (inactive) in experiment [3]; 100% (inactive) in experiment [4]; 84.3% (inactive) in experiment [5]; 92.4% in experiment [6] (setting [9]); 84.3% in experiment [6] (setting [10]). The Her2 level in experiment [2] was 101% (inactive). In addition, the differential viability (reversal) in experiment [6] (H69AR cells + 2 uM doxorubicin) was -8.05% (inactive). In addition, the inhibition was 2.86% (inactive) in experiment [7] and -4.13% (inactive) in experiment [8].

As to `Cn1c(/C(C#N)=C/Nc2ccccn2)nc2ccccc21`, the viability is 75% in experiment [1]; 75% (inactive) in experiment [3]; 110% (inactive) in experiment [4]; 73.5% (inactive) in experiment [5]; 85.9% in experiment [6] (setting [9]); 73.5% in experiment [6] (setting [10]). Further, the Her2 level in experiment [2] was 106% (inactive). The differential viability (reversal) in experiment [6] (H69AR cells + 2 uM doxorubicin) was -12.4% (inactive). The inhibition in experiment [7] was 4.47% (inactive); in experiment [8], 29.5% (inactive).
